Measurements taken from ChEMBL document CHEMBL3352390, “Selective CB2 receptor agonists. Part 2: Structure-activity relationship studies and optimization of proline-based compounds” (Bioorg Med Chem Lett, 2015).

Experiments:
[1] = Permeability from apical to basolateral side of human Caco2 cells; assay type: ADME, cell-based; conditions: Caco-2, read-out: permeability
[2] = Volume of distribution at steady state in Wistar Han rat at 1 mg/kg, iv; assay type: ADME, organism-based; parameters: dose 1 mg/kg, route intravenous; conditions: in vivo, read-out: Vdss
Summary of the method: (§1)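 Wistar Han or Sprague Dawley rats given 1 mg/kg iv as a solution or 5 mg/kg po as a suspension. Plasma taken at several time points and quantified by HPLC-MS/MS. Parameters derived by non-compartmental analysis.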

[3] = Oral bioavailability in Wistar Han rat at 5 mg/kg; assay type: ADME, organism-based; conditions: in vivo; summary of the method: as §1
[4] = Permeability from basolateral to apical side of human Caco2 cells; assay type: ADME, cell-based; conditions: Caco-2, read-out: permeability
[5] = Mean residence time in Wistar Han rat at 1 mg/kg, iv; assay type: ADME, organism-based; parameters: dose 1 mg/kg, route intravenous; conditions: in vivo; summary of the method: as §1
[6] = Ratio of drug uptake in brain to plasma of Wistar Han rat; assay type: ADME; conditions: brain and plasma, read-out: BPR
[7] = Oral bioavailability in Wistar Han rat at 10 mg/kg; assay type: ADME, organism-based; conditions: in vivo
Summary of the method: (§2)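 Wistar Han rats dosed orally with a suspension, at 10 mg/kg or 10 µmol/kg. Plasma taken at several time points and quantified by HPLC-MS/MS. Bioavailability derived by non-compartmental analysis.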

[8] = Oral bioavailability in Wistar Han rat at 10 umol/kg; assay type: ADME, organism-based; conditions: in vivo; summary of the method: as §2
[9] = Mean residence time in Wistar Han rat at […], iv; assay type: ADME, organism-based; conditions: in vivo
[10] = Volume of distribution at steady state in Wistar Han rat at […], iv; assay type: ADME, organism-based; conditions: in vivo, read-out: Vdss

| Compound | Papp A→B [1] [×10⁻⁶ cm/s] | Vd [2] [L/kg] | bioavailability [3] [%] | Papp B→A [4] [×10⁻⁶ cm/s] | MRT [5] [h] | Kp [6] | bioavailability [7] [%] | bioavailability [8] [%] | MRT [9] [h] | Vd [10] [L/kg] |
| --- | --- | --- | --- | --- | --- | --- | --- | --- | --- | --- |
| CC(C)(C)c1cc(NC(=O)[C@@H]2CCCN2c2ccc(Cl)cc2)no1 | 24 | 7.9 | 5 | 18 | 1 |  |  |  |  |  |
| CC(C)(C)c1cc(NC(=O)[C@@H]2CCC(=O)N2c2ccc(Cl)cc2)on1 | 11 | 4.5 |  | 23 | 1.3 | 0.41 | 44 |  |  |  |
| CC(C)(C)c1cc(NC(=O)[C@@H]2CCC(=O)N2c2ccc(C(F)(F)F)cc2)on1 | 14 |  |  | 7.5 |  | 0.9 |  | 88 | 6 | 3.8 |
| CC(C)(C)c1cc(NC(=O)[C@@H]2C[C@@H](O)CN2CC2CCOCC2)on1 (relative stereo) |  |  |  |  |  |  |  | 18 | 0.34 | 1.3 |
